Test results: ChEMBL document CHEMBL3259770, “Structure-activity relationship studies of the tricyclic indoline resistance-modifying agent” (J Med Chem, 2014)

Legend:
Format in all cases: functional
[1] = test system: Staphylococcus aureus; experiment: Antibacterial activity against methicillin-resistant Staphylococcus aureus ATCC 33592 after overnight incubation by broth microdilution assay in presence of 4 ug/ml meropenem
Procedure, shortened: (§1)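 Resensitization screen: compound from a 5 mg/mL DMSO stock, 2-fold serially diluted in MHB from 32 μg/mL final. Antibiotic was held at its CLSI-susceptible level: amoxicillin/clavulanic acid 4/2 μg/mL, cefazolin 8 μg/mL, meropenem 4 μg/mL. Final MRSA inoculum OD600 0.001, overnight at 37 °C with shaking. MRC was the concentration giving no visible overnight growth.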

[2] = test system: Staphylococcus aureus; experiment: Antibacterial activity against methicillin-resistant Staphylococcus aureus ATCC BAA-44 after overnight incubation by broth microdilution assay in presence of 8 ug/ml cefazolin; procedure, shortened: as §1
[3] = test system: Staphylococcus aureus; experiment: Antibacterial activity against methicillin-resistant Staphylococcus aureus ATCC BAA-44 after overnight incubation by broth microdilution assay in presence of 4 ug/ml amoxicillin and 2 ug/ml clavulanic acid; procedure, shortened: as §1

## C=C1CCC[C@@H]2N(C)c3ccc(Br)cc3[C@]12CCNS(=O)(=O)c1ccc(Cl)cc1
[1]
  MRC: >32 µg/mL
[2]
  MRC: >32 µg/mL
[3]
  MRC: >32 µg/mL

## C=C1CCC[C@@H]2N(S(=O)(=O)c3ccc(Cl)cc3)c3ccc(Br)cc3[C@]12CCNS(=O)(=O)c1ccc(Cl)cc1
[1]
  MRC: >32 µg/mL
[2]
  MRC: >32 µg/mL
[3]
  MRC: >32 µg/mL

## C=C1CCC[C@@H]2N(C(=O)c3ccc(Cl)cc3)c3ccc(Br)cc3[C@]12CCNS(=O)(=O)c1ccc(Cl)cc1
[1]
  MRC: >32 µg/mL
[2]
  MRC: >32 µg/mL
[3]
  MRC: >32 µg/mL

## C=C1CCC[C@@H]2Nc3ccc(Br)cc3[C@]12CCN(C)S(=O)(=O)c1ccc(Cl)cc1
[1]
  MRC: >32 µg/mL
[2]
  MRC: >32 µg/mL
[3]
  MRC: >32 µg/mL

## C=C1CCC[C@@H]2Nc3ccc(Br)cc3[C@]12CCN(S(=O)(=O)c1ccc(Cl)cc1)S(=O)(=O)c1ccc(Cl)cc1
[1]
  MRC: >32 µg/mL
[2]
  MRC: >32 µg/mL
[3]
  MRC: >32 µg/mL

## C=C1CCC[C@@H]2Nc3ccc(Br)cc3[C@]12CCN(C(=O)c1ccc(Cl)cc1)S(=O)(=O)c1ccc(Cl)cc1
[1]
  MRC: >32 µg/mL
[2]
  MRC: >32 µg/mL
[3]
  MRC: >32 µg/mL

## C=C1CCC[C@@H]2Nc3ccc(C)cc3[C@]12CCNS(=O)(=O)c1ccc(Cl)cc1
[1]
  MRC: 32 µg/mL
[2]
  MRC: 16 µg/mL
[3]
  MRC: 16 µg/mL

## C=C1CCC[C@@H]2Nc3ccc(OC)cc3[C@]12CCNS(=O)(=O)c1ccc(Cl)cc1
[1]
  MRC: >32 µg/mL
[2]
  MRC: >32 µg/mL
[3]
  MRC: >32 µg/mL

## C=C1CCC[C@@H]2Nc3ccc(F)cc3[C@]12CCNS(=O)(=O)c1ccc(Cl)cc1
[1]
  MRC: 16 µg/mL
[2]
  MRC: 16 µg/mL
[3]
  MRC: 16 µg/mL

## C=C1CCC[C@@H]2Nc3ccccc3[C@]12CCNS(=O)(=O)c1ccc(Cl)cc1
[1]
  MRC: 16 µg/mL
[2]
  MRC: 16 µg/mL
[3]
  MRC: 16 µg/mL

## C=C1CCC[C@@H]2Nc3c(ccc4ccccc34)[C@]12CCNS(=O)(=O)c1ccc(Cl)cc1
[1]
  MRC: >32 µg/mL
[2]
  MRC: >32 µg/mL
[3]
  MRC: >32 µg/mL

## C=C1CCC[C@@H]2Nc3cc(Br)ccc3[C@]12CCNS(=O)(=O)c1ccc(Cl)cc1
[1]
  MRC: 16 µg/mL
[2]
  MRC: 16 µg/mL
[3]
  MRC: 16 µg/mL

## C=C1CCC[C@@H]2Nc3cccc(Br)c3[C@]12CCNS(=O)(=O)c1ccc(Cl)cc1
[1]
  MRC: 16 µg/mL
[2]
  MRC: 16 µg/mL
[3]
  MRC: 32 µg/mL

## C=C1CCC[C@@H]2Nc3c(F)cc(Cl)cc3[C@]12CCNS(=O)(=O)c1ccc(Cl)cc1
[1]
  MRC: 32 µg/mL
[2]
  MRC: 16 µg/mL
[3]
  MRC: 16 µg/mL

## C=C1CCC[C@@H]2Nc3ccc(Br)cc3[C@]12CCN
[1]
  MRC: 32 µg/mL
[2]
  MRC: 32 µg/mL
[3]
  MRC: 32 µg/mL

## C=C1CCC[C@@H]2Nc3ccc(Br)cc3[C@]12CCNS(=O)(=O)c1ccccc1
[1]
  MRC: 16 µg/mL
[2]
  MRC: 8 µg/mL
[3]
  MRC: 8 µg/mL

## C=C1CCC[C@@H]2Nc3ccc(Br)cc3[C@]12CCNS(=O)(=O)c1ccc(Cl)cc1Cl
[1]
  MRC: 4 µg/mL
[2]
  MRC: >32 µg/mL
[3]
  MRC: 8 µg/mL

## C=C1CCC[C@@H]2Nc3ccc(Br)cc3[C@]12CCNS(=O)(=O)c1ccc(C#N)cc1
[1]
  MRC: 16 µg/mL
[2]
  MRC: 8 µg/mL
[3]
  MRC: 16 µg/mL

## C=C1CCC[C@@H]2Nc3ccc(Br)cc3[C@]12CCNS(=O)(=O)c1ccccn1
[1]
  MRC: 32 µg/mL
[2]
  MRC: 32 µg/mL
[3]
  MRC: 32 µg/mL

## C=C1CCC[C@@H]2Nc3ccc(Br)cc3[C@]12CCNS(=O)(=O)c1ccc(N)cc1
[1]
  MRC: 16 µg/mL
[2]
  MRC: 16 µg/mL
[3]
  MRC: 16 µg/mL
